Data published in ChEMBL document CHEMBL4425098, “Thiolactomycin-Based Inhibitors of Bacterial β-Ketoacyl-ACP Synthases with in Vivo Activity” (J Med Chem, 2016).
pKd: −log10 of the molar value. In brackets after ≈: the same amount, converted by molar mass. Activity calls are given as the source filed them. The calls are words filed in the database; no cut-off is given here.

Tests used:
[1] = system: Mycobacterium tuberculosis; test: Antibacterial activity against Mycobacterium tuberculosis H37Rv after 6 days by Alamar blue dye-based colorimetric assay; format: functional; conditions: 144 h
How it was run: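 M. tuberculosis H37Rv grown to early-mid log phase in Middlebrook 7H9 with 10% OADC and 0.05% Tween 80, added to 1:2 serial compound dilutions, and grown for 6 days at 37°C. Alamar blue then added for a further 24 h. MIC taken as the concentration preventing visible growth and Alamar blue reduction in all replicates.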

[2] = system: Francisella tularensis; test: Antibacterial activity against Francisella tularensis LVS after 18 to 24 hrs by Alamar blue dye-based colorimetric assay; format: functional
[3] = system: Staphylococcus aureus; test: Antibacterial activity against methicillin-sensitive Staphylococcus aureus RN4220 after 18 to 24 hrs by Alamar blue dye-based colorimetric assay; format: functional
How it was run: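 Two-fold serial dilutions from 512 down to 0.25 μg/mL in CAMHB (microbroth dilution); incubated 37 °C for 18–24 h, then Alamar Blue added for a further 4 h. Absorbance read at 570 and 600 nm; percent growth reduction plotted against concentration, MIC90 from non-linear regression; growth and MICs confirmed by optical density.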

[4] = system: Staphylococcus aureus; test: Antibacterial activity against methicillin-resistant Staphylococcus aureus BAA 1762 after 18 to 24 hrs by Alamar blue dye-based colorimetric assay; format: functional
[5] = system: Yersinia pestis; test: Antibacterial activity against Yersinia pestis A1122 after 18 to 24 hrs by Alamar blue dye-based colorimetric assay; format: functional
[6] = target: T1, 3-oxoacyl-[acyl-carrier-protein] synthase 2 (Staphylococcus aureus, UniProt Q5TKS0); test: Binding affinity to Staphylococcus aureus wild type FabF expressed in Escherichia coli BL21 (DE3) PlysS cells by intrinsic tryptophan fluorescence quenching-based fluorimetric method
T1 sequence (Q5TKS0 whole entry): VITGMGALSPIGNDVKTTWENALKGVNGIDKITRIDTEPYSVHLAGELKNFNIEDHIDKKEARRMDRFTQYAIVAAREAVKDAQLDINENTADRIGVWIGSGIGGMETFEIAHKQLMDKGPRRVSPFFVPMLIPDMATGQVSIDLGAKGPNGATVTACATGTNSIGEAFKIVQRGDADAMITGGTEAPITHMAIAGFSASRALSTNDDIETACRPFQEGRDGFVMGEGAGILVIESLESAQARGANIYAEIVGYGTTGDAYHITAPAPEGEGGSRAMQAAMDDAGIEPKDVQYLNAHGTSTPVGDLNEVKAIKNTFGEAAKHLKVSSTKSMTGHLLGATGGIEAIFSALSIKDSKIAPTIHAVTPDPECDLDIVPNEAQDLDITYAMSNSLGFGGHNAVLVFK

[7] = target: 3-oxoacyl-[acyl-carrier-protein] synthase 2 (Staphylococcus aureus, UniProt Q5TKS0, C165Q); test: Binding affinity to Staphylococcus aureus FabF C165Q mutant expressed in Escherichia coli BL21 (DE3) PlysS cells by intrinsic tryptophan fluorescence quenching-based fluorimetric method
How it was run: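 Kd by quenching of intrinsic tryptophan fluorescence (excitation 280 nm, emission 337 nm). Inhibitor stocks in DMSO or buffer were titrated into 1 μM His-tag-purified enzyme in 50 mM Tris-HCl, 150 mM NaCl, 1 mM DTT, pH 8.5. mtFabB was expressed in M. smegmatis MC²155; saFabF was expressed in E. coli BL21(DE3) pLysS.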

[8] = system: Mycobacterium tuberculosis; test: Binding affinity to Mycobacterium tuberculosis wild type FabB expressed in Mycobacterium smegmatis MC2 155 by WaterLOGSY-based competition assay
[9] = system: THP-1; test: Cytotoxicity against human THP1 cells at < 100 ug/ml after 2 days by Alamar blue assay; format: cell-based; conditions: thp-1, 48 h
[10] = system: Staphylococcus aureus; test: Antibacterial activity against methicillin-resistant Staphylococcus aureus BAA 1762 infected in Swiss Webster mouse assessed as increase in survival rate at 100 mg/kg, sc administered 1 and 25 hrs post infection measured twice a day for 5 days relative to vehicle-treated control; format: functional, organism-based
How it was run: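 Mice made neutropenic with cyclophosphamide 4 days and 1 day before infection. MRSA BAA 1762 was given IP as 0.5 mL of 5×10⁷ cells/mL in BHI. Analogues in water/ethanol, or vancomycin in water, were dosed SC at 100 mg/kg/inj at 1 and 25 h post infection. Survival was checked every 12 h for 5 days, n=6–7 per group. Average survival time was compared with vehicle by one-tailed t test.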

[11] = system: Klebsiella pneumoniae; test: Antibacterial activity against Klebsiella pneumoniae KPC2ST258 infected in Swiss Webster mouse assessed as survival time at 100 mg/kg, sc administered 1, 12 and 24 hrs post infection measured every 12 hrs for 7 days; format: functional
How it was run: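 K. pneumoniae KPC2ST258 was given IP as 5×10⁶ cfu in BHI broth. Drugs in saline/PEG400/ethanol (40/20/40) were injected SC at 100 mg/kg/inj at 1, 12 and 24 h post infection. Mice were checked every 12 h for 7 days, n=8–10 per group. Average survival time was compared with vehicle by one-tailed t test.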

[12] = system: Burkholderia pseudomallei; test: Antibacterial activity against Burkholderia pseudomallei after 18 to 24 hrs by Alamar blue dye-based colorimetric assay; format: functional

## C=C/C(C)=C/[C@@]1(C)SC(=O)C(C)=C1O [THIOLACTOMYCIN]
[1]
  MIC90: 3.1 µg/mL (≈ 14.7 µM)
[2]
  MIC90: 2.8 µg/mL (≈ 13.3 µM)
[3]
  MIC90: 75 µg/mL (≈ 357 µM)
[4]
  MIC90: 75 µg/mL (≈ 357 µM)
[5]
  MIC90: 8 µg/mL (≈ 38 µM)
[6]
  pKd: 3.97
[7]
  pKd: 4.06
[8]
  Activity: inactive
[9]
  Activity: Non-Toxic
[10]
  Activity: Active
[11]
  MSD: 3.25 days
[12]
  MIC: 8 µg/mL (≈ 38 µM)
